From ChEMBL document CHEMBL1153560, “In vitro activities of doripenem and six comparator drugs against 423 aerobic and anaerobic bacterial isolates from infected diabetic foot wounds” (2008)
≈ marks a conversion by molar mass, not a printed value.

Experiments:
Format in all cases: functional
[1] = test system: Staphylococcus epidermidis; test: Antibacterial activity against Staphylococcus epidermidis isolated from patient with diabetic foot infection after 18 to 24 hrs by broth microdilution method
In short: (§1)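 Isolates were subcultured on Trypticase soy blood agar and tested by broth microdilution in cation-adjusted Mueller-Hinton broth. In-house trays of twofold drug dilutions were stored at −70°C. Overnight colonies gave a final inoculum of about 5 × 10^5 CFU/ml. Plates were read after 18 to 24 h at 37°C.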

Providencia rettgeri [2] = test: Antibacterial activity against Proteus rettgeri isolated from patient with diabetic foot infection assessed as percent resistant isolates after 18 to 24 hrs by broth microdilution method
In short: (§2)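 Aerobes subcultured on Trypticase soy blood agar, then broth microdilution in cation-adjusted Mueller-Hinton broth. Trays prepared in-house with twofold dilutions and stored at −70°C. Overnight colonies suspended to about 5 × 10^5 CFU/ml final. Read after 18 to 24 h at 37°C. QC strains included S. aureus ATCC 29213 and E. coli ATCC 25922.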

Enterobacter cloacae = test: Antibacterial activity against Enterobacter cloacae isolated from patient with diabetic foot infection after 18 to 24 hrs by broth microdilution method; in short: as §1
Pseudomonas aeruginosa = test: Antibacterial activity against Pseudomonas aeruginosa isolated from patient with diabetic foot infection assessed as percent resistant isolates after 18 to 24 hrs by broth microdilution method; in short: as §2
Providencia rettgeri [3] = test: Antibacterial activity against Proteus rettgeri isolated from patient with diabetic foot infection after 18 to 24 hrs by broth microdilution method; in short: as §1
Staphylococcus aureus [4] = test: Antibacterial activity against methicillin-resistant Staphylococcus aureus isolated from patient with diabetic foot infection after 18 to 24 hrs by broth microdilution method
In short: (§3)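 Isolates grown on Trypticase soy blood agar, then tested by broth microdilution in unsupplemented cation-adjusted Mueller-Hinton broth. In-house trays held serial twofold drug dilutions and were stored at −70°C. Overnight colonies were suspended to a final inoculum near 5 × 10^5 CFU/ml, and trays read after 18–24 h at 37°C. QC strains: S. aureus ATCC 29213, E. coli ATCC 25922.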

Escherichia coli = test: Antibacterial activity against Escherichia coli isolated from patient with diabetic foot infection after 18 to 24 hrs by broth microdilution method; in short: as §1
Klebsiella pneumoniae = test: Antibacterial activity against Klebsiella pneumoniae isolated from patient with diabetic foot infection after 18 to 24 hrs by broth microdilution method; in short: as §1
Klebsiella oxytoca [5] = test: Antibacterial activity against Klebsiella oxytoca isolated from patient with diabetic foot infection assessed as percent resistant isolates after 18 to 24 hrs by broth microdilution method; in short: as §2
Staphylococcus aureus [6] = test: Antibacterial activity against methicillin-sensitive Staphylococcus aureus isolated from patient with diabetic foot infection after 18 to 24 hrs by broth microdilution method
In short: (§4)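 Subcultured on Trypticase soy blood agar, then broth microdilution in cation-adjusted Mueller-Hinton broth. Trays were made in-house with serial twofold drug dilutions and stored at −70°C. Inoculum was colonies from overnight growth, final approximately 5 × 10^5 CFU/ml. MIC was read after 18 to 24 h at 37°C. QC strains: S. aureus ATCC 29213 and E. coli ATCC 25922.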

Corynebacterium accolens [7] = test: Antibacterial activity against Corynebacterium accolens isolated from patient with diabetic foot infection assessed as percent resistant isolates after 48 hrs by broth microdilution method
In short: (§5)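 Isolates subcultured on Trypticase soy blood agar. Broth microdilution in cation-adjusted Mueller-Hinton broth with lysed horse blood, using in-house twofold dilution trays stored at −70°C. Inoculum from overnight colonies at about 5 × 10^5 CFU/ml final. Read after 18 to 24 h at 37°C, up to 48 h for some Corynebacterium strains.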

[8] = test system: Staphylococcus epidermidis; test: Antibacterial activity against Staphylococcus epidermidis isolated from patient with diabetic foot infection assessed as percent resistant isolates after 18 to 24 hrs by broth microdilution method; in short: as §2
[9] = test system: Corynebacterium aurimucosum; test: Antibacterial activity against Corynebacterium aurimucosum isolated from patient with diabetic foot infection assessed as percent resistant isolates after 48 hrs by broth microdilution method; in short: as §5
Proteus vulgaris = test: Antibacterial activity against Proteus vulgaris isolated from patient with diabetic foot infection assessed as percent resistant isolates after 18 to 24 hrs by broth microdilution method; in short: as §2
[10] = test system: Corynebacterium amycolatum; test: Antibacterial activity against Corynebacterium amycolatum isolated from patient with diabetic foot infection after 48 hrs by broth microdilution method
In short: (§6)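 Isolates were subcultured on Trypticase soy blood agar. Broth microdilution used cation-adjusted Mueller-Hinton broth with lysed horse blood, in-house trays of twofold drug dilutions stored at −70°C. Colonies from overnight growth gave a final inoculum of about 5 × 10^5 CFU/ml. Trays were read after 18 to 24 h at 37°C, up to 48 h for some strains.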

Corynebacterium striatum = test: Antibacterial activity against Corynebacterium striatum isolated from patient with diabetic foot infection assessed as percent resistant isolates after 48 hrs by broth microdilution method; in short: as §5
[11] = test system: Streptococcus dysgalactiae subsp. equisimilis; test: Antibacterial activity against Streptococcus dysgalactiae subsp. equisimilis isolated from patient with diabetic foot infection after 18 to 24 hrs by broth microdilution method
In short: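 Streptococcal isolates were subcultured on Trypticase soy blood agar. Broth microdilution used cation-adjusted Mueller-Hinton broth with lysed horse blood, in in-house trays of serial twofold drug dilutions stored at −70°C. Overnight colonies were suspended to a final inoculum of approximately 5 × 10^5 CFU/ml. MIC was read after 18 to 24 h incubation at 37°C.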

Corynebacterium accolens [12] = test: Antibacterial activity against Corynebacterium accolens isolated from patient with diabetic foot infection after 48 hrs by broth microdilution method; in short: as §6
[13] = test system: Corynebacterium amycolatum; test: Antibacterial activity against Corynebacterium amycolatum isolated from patient with diabetic foot infection assessed as percent resistant isolates after 48 hrs by broth microdilution method; in short: as §5
Corynebacterium jeikeium = test: Antibacterial activity against Corynebacterium jeikeium isolated from patient with diabetic foot infection assessed as percent resistant isolates after 48 hrs by broth microdilution method; in short: as §5
Klebsiella oxytoca [14] = test: Antibacterial activity against Klebsiella oxytoca isolated from patient with diabetic foot infection after 18 to 24 hrs by broth microdilution method; in short: as §1
[15] = test system: Staphylococcus lugdunensis; test: Antibacterial activity against Staphylococcus lugdunensis isolated from patient with diabetic foot infection after 18 to 24 hrs by broth microdilution method; in short: as §4
Staphylococcus aureus [16] = test: Antibacterial activity against methicillin-resistant Staphylococcus aureus isolated from patient with diabetic foot infection assessed as percent resistant isolates after 18 to 24 hrs by broth microdilution method; in short: as §3
[17] = test system: Staphylococcus haemolyticus; test: Antibacterial activity against Staphylococcus haemolyticus isolated from patient with diabetic foot infection assessed as percent resistant isolates after 18 to 24 hrs by broth microdilution method
Corynebacterium simulans = test: Antibacterial activity against Corynebacterium simulans isolated from patient with diabetic foot infection assessed as percent resistant isolates after 48 hrs by broth microdilution method; in short: as §5
Klebsiella aerogenes = test: Antibacterial activity against Enterobacter aerogenes isolated from patient with diabetic foot infection after 18 to 24 hrs by broth microdilution method; in short: as §1
Corynebacterium xerosis = test: Antibacterial activity against Corynebacterium xerosis isolated from patient with diabetic foot infection assessed as percent resistant isolates after 48 hrs by broth microdilution method; in short: as §5

Row | SMILES | MIC50 [1] [µg/mL] | MIC90 [1] [µg/mL] | Activity (Providencia rettgeri [2]) [%] | MIC50 (Enterobacter cloacae) [µg/mL] | MIC90 (Enterobacter cloacae) [µg/mL] | Activity (Pseudomonas aeruginosa) [%] | MIC50 (Providencia rettgeri [3]) [µg/mL] | MIC90 (Providencia rettgeri [3]) [µg/mL] | MIC50 (Staphylococcus aureus [4]) [µg/mL] | MIC90 (Staphylococcus aureus [4]) [µg/mL] | MIC50 (Escherichia coli) [µg/mL] | MIC90 (Escherichia coli) [µg/mL] | MIC50 (Klebsiella pneumoniae) [µg/mL] | MIC90 (Klebsiella pneumoniae) [µg/mL] | Activity (Klebsiella oxytoca [5]) [%] | MIC50 (Staphylococcus aureus [6]) [µg/mL] | MIC90 (Staphylococcus aureus [6]) [µg/mL] | Activity [8] [%] | Activity (Proteus vulgaris) [%] | MIC50 [10] [µg/mL] | further results
1 | C[C@@H](O)[C@H]1C(=O)N2C(C(=O)O)=C(SCCNC=N)C[C@H]12 [IMIPENEM ANHYDROUS] | 0.125 (≈ 0.418 µM) | 0.5 (≈ 1.67 µM) | 0 | 1 (≈ 3.34 µM) | 2 (≈ 6.68 µM) | 13 | 0.5 (≈ 1.67 µM) | 4 (≈ 13.4 µM) | 0.25 (≈ 0.835 µM) | 4 (≈ 13.4 µM) | 0.125 (≈ 0.418 µM) | 0.25 (≈ 0.835 µM) | 0.25 (≈ 0.835 µM) | 1 (≈ 3.34 µM) | 0 | ≤ 0.015 | 0.03 (≈ 0.1 µM) | 67 | 0 | 0.25 (≈ 0.835 µM) | Activity (Corynebacterium accolens [7]): 0%; Activity [9]: 30%; MIC90 [10]: 32 µg/mL (≈ 107 µM); Activity (Corynebacterium striatum): 0%; MIC50 [11]: ≤ 0.015 µg/mL; MIC90 [11]: ≤ 0.015 µg/mL; MIC50 (Corynebacterium accolens [12]): 0.03 µg/mL (≈ 0.1 µM); MIC90 (Corynebacterium accolens [12]): 0.125 µg/mL (≈ 0.418 µM); Activity [13]: 7%; Activity (Corynebacterium jeikeium): 30%; MIC50 (Klebsiella oxytoca [14]): 0.25 µg/mL (≈ 0.835 µM); MIC90 (Klebsiella oxytoca [14]): 1 µg/mL (≈ 3.34 µM); MIC50 [15]: 0.03 µg/mL (≈ 0.1 µM); MIC90 [15]: 0.06 µg/mL (≈ 0.2 µM); Activity (Staphylococcus aureus [16]): 100%; Activity [17]: 73%; Activity (Corynebacterium simulans): 0%; MIC50 (Klebsiella aerogenes): 1 µg/mL (≈ 3.34 µM); MIC90 (Klebsiella aerogenes): 2 µg/mL (≈ 6.68 µM); Activity (Corynebacterium xerosis): 0%
2 | C[C@@H](O)[C@H]1C(=O)N2C(C(=O)O)=C(S[C@@H]3CN[C@H](CNS(N)(=O)=O)C3)[C@H](C)[C@H]12 [DORIPENEM] | 0.25 (≈ 0.595 µM) | 2 (≈ 4.76 µM) | 0 | 0.06 (≈ 0.143 µM) | 0.25 (≈ 0.595 µM) | 7 | 0.125 (≈ 0.297 µM) | 0.25 (≈ 0.595 µM) | 0.5 (≈ 1.19 µM) | 8 (≈ 19 µM) | 0.03 (≈ 0.0713 µM) | 0.03 (≈ 0.0713 µM) | 0.06 (≈ 0.143 µM) | 0.125 (≈ 0.297 µM) | 0 | 0.03 (≈ 0.0713 µM) | 0.03 (≈ 0.0713 µM) | 67 | 0 | 1 (≈ 2.38 µM) | MIC90 [10]: 8 µg/mL (≈ 19 µM); MIC50 [11]: ≤ 0.015 µg/mL; MIC90 [11]: ≤ 0.015 µg/mL; MIC50 (Corynebacterium accolens [12]): 0.125 µg/mL (≈ 0.297 µM); MIC90 (Corynebacterium accolens [12]): 0.25 µg/mL (≈ 0.595 µM); MIC50 (Klebsiella oxytoca [14]): 0.06 µg/mL (≈ 0.143 µM); MIC90 (Klebsiella oxytoca [14]): 0.125 µg/mL (≈ 0.297 µM); MIC50 [15]: 0.125 µg/mL (≈ 0.297 µM); MIC90 [15]: 0.125 µg/mL (≈ 0.297 µM); Activity (Staphylococcus aureus [16]): 100%; Activity [17]: 73%; MIC50 (Klebsiella aerogenes): 0.06 µg/mL (≈ 0.143 µM); MIC90 (Klebsiella aerogenes): 0.25 µg/mL (≈ 0.595 µM)
